According to ChEMBL document CHEMBL6078650, “A Phenotypic High-Throughput Screen Identifies Small Molecule Modulators of Endogenous RGS10 in BV-2 Cells” (J Med Chem, 2024):
Activity calls are given as the source filed them. The rule behind the calls is not given here.

Assays:
[1] = (§1) Reversal of LPS-induced RGS10 silencing in mouse single close BV-2 cells assessed as RGS10 protein level by measuring LPS response measured after 24 hrs by Nano-Glo HiBit Lytic detection assay; type: functional; set-up: concentration or dose not given beside the values
How it was run: (§2)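 HiBiT-knock-in BV-2 single clone exposed to LPS at 10 ng/mL final for 24 h at 37 °C in phenol red-free assay medium; RGS10-HiBiT measured by Nano-Glo HiBiT lytic detection (LgBiT 1:100, substrate 1:50), luminescence read after 15 min at room temperature.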

[2] = Induction of RGS10 expression in mouse single close BV-2 cells assessed as RGS10 protein level by measuring luminescence signal measured after 24 hrs by Nano-Glo HiBit Lytic detection assay; type: functional; set-up: concentration or dose not given beside the values
How it was run: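 BV-2-RGS10-HiBiT single-clone cells (CRISPR HiBiT tag at RGS10 C-terminus) in phenol red-free DMEM, 10% ultralow IgG FBS; IFNγ 10 ng/mL final plus compound 1–100 μM, 24 h, 37 °C. GF-AFC viability fluorescence (390/505) read first, then Nano-Glo HiBiT lytic luminescence (LgBiT 1:100, substrate 1:50); RLU/RFU expressed as % of IFNγ alone; 4 independent experiments in triplicate.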

[3] = Reversal of IFNgamma-induced RGS10 silencing in mouse single close BV-2 cells assessed as IFN response measured after 24 hrs by Nano-Glo HiBit Lytic detection assay relative to control; type: functional; set-up: concentration or dose not given beside the values
How it was run: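 HiBiT-tagged BV-2-RGS10 clone treated with compound at 20 μM plus IFNγ 10 ng/mL for 24 h at 37 °C; viability by GF-AFC fluorescence, then HiBiT lytic luminescence; signal normalized RLU/RFU, expressed as % of IFNγ-alone signal; four independent experiments in triplicate, one-way ANOVA with Dunnett's test.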

BV-2 [4] = experiment: as §1; type: functional; set-up: concentration or dose not given beside the values; how it was run: as §2
[5] = Reversal of IFNgamma-induced RGS10 silencing in mouse single close BV-2 cells assessed as RGS10 protein level by measuring luminescence signal measured after 24 hrs by Nano-Glo HiBit Lytic detection assay; details: BV-2, 24 h
BV-2 [6] = experiment: Reversal of IFNgamma-induced RGS10 silencing in mouse single close BV-2 cells assessed as suppression of RGS10 protein level at 20 uM measured after 24 hrs by Western blot analysis; type: functional, cell-based
How it was run: (§3)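 Parental BV-2 cells, IFNγ 10 ng/mL with compound 20 μM for 24 h or 48 h; lysates in Tris/NaCl/Triton/SDS buffer with protease inhibitors, equal protein on 12% SDS-PAGE, goat anti-RGS10 (1:1,000) with β-actin or GAPDH loading control, infrared secondary detection; four independent experiments in duplicate.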

BV-2 [7] = experiment: Reversal of IFNgamma-induced RGS10 silencing in mouse single close BV-2 cells assessed as suppression of RGS10 protein level at 20 uM measured after 48 hrs by Western blot analysis; type: functional, cell-based; how it was run: as §3
BV-2 [8] = experiment: Reversal of IFNgamma-induced inflammatory gene expression in mouse single close BV-2 cells assessed as reversal of iNOS expression at 20 uM measured after 24 hrs by qRT-PCR analysis; type: functional, cell-based
How it was run: (§4)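 BV-2 cells treated 24 h with IFNγ 10 ng/mL with or without compound at 20 μM; iNOS, COX-2 and TNFα mRNA measured by one-step qRT-PCR (100 ng RNA template, 0.4 μM primers, 40 cycles), Cq read each cycle.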

BV-2 [9] = experiment: Reversal of IFNgamma-induced inflammatory gene expression in mouse single close BV-2 cells assessed as reversal of COX-2 expression at 20 uM measured after 24 hrs by qRT-PCR analysis; type: functional, cell-based; how it was run: as §4
BV-2 [10] = experiment: Reversal of IFNgamma-induced inflammatory gene expression in mouse single close BV-2 cells assessed as reversal of TNFalpha expression at 20 uM measured after 24 hrs by qRT-PCR analysis; type: functional, cell-based; how it was run: as §4
BV-2 [11] = experiment: Reversal of IFNgamma-induced RGS10 silencing in mouse single close BV-2 cells assessed as increase in of RGS10 mRNA level measured after 24 hrs by qRT-PCR analysis; type: functional, cell-based; details: dose 0.5-20 µM
How it was run: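 Parental BV-2 cells given IFNγ 10 ng/mL for 24 h with compound 0.5–20 μM; RGS10 mRNA by one-step qRT-PCR (100 ng RNA, 0.4 μM primers; RT 55 °C 10 min, 40 cycles 95 °C/60 °C), Cq values with melt curve.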

| EC50 [5] [µM] | Compound | Activity [1] [%] | Activity [2] [%] | Activity [3] [%] | Activity (BV-2 [4]) | Activity (BV-2 [6]) | Activity (BV-2 [7]) | Activity (BV-2 [8]) | Activity (BV-2 [9]) | Activity (BV-2 [10]) | Activity (BV-2 [11]) |
| --- | --- | --- | --- | --- | --- | --- | --- | --- | --- | --- | --- |
|  | CCOc1ccc(-c2nc(C3CC(=O)N(c4ccc(C)cc4)C3)no2)cc1 (centres undefined) | 104.7 | 85.6 | 97.4 |  |  |  |  |  |  |  |
|  | Cc1ccc(-n2c(=O)c3c(cc(C)n3C)n(CC(=O)Nc3ccc(Br)cc3F)c2=O)cc1 |  | 156.8 | 90.1 | inactive |  |  |  |  |  |  |
|  | COc1ccc(C2NC(=O)N(CC(=O)N3CCCCCC3)C3=C2C(=O)OC3)cc1 (centres undefined) | 87.4 | 104.8 | 102.4 |  |  |  |  |  |  |  |
|  | COc1cccc(CNC(=O)c2ccc3c(Cl)c4c(nc3c2)CCCC4)c1 | 97.4 | 104.6 | 141.3 |  |  |  |  |  |  |  |
| 33.6 | CCc1cc(-c2csc(S(=O)(=O)Nc3ccc(C)cc3Br)c2)on1 | 104.1 | 76.8 | 206.2 |  | inactive | Active | Active | Active | inactive | Dose-dependent-effect; Significant Reversal Achieved At > 5 Um |
|  | CCNc1ncnc2sc3c(c12)CCN(Cc1ccncc1)C3 | 89.5 | 97.1 | 94 |  |  |  |  |  |  |  |
|  | O=C(Nc1ccc(F)cc1)c1cc2n(n1)CC(c1ccc3c(c1)OCO3)OC2 (centres undefined) | 105.3 | 113.8 | 123.2 |  |  |  |  |  |  |  |
|  | CC1=NS(=O)(=O)N(C)C=C1C(=O)OCc1nc(-c2cccc(F)c2)no1 | 90.3 | 78.9 | 94.3 |  |  |  |  |  |  |  |
| 31.2 | O=C(CN1C(=O)NC(c2ccc(Cl)cc2)C2=C1COC2=O)Nc1cc(F)cc(F)c1 (centres undefined) | 80.4 | 56.8 | 186.7 |  | inactive |  | Active |  | inactive |  |
| 13.8 | Cc1cc(C)c2c(=O)cc(CN(Cc3ccccc3)Cc3ccco3)[nH]c2c1 | 92.8 | 98.5 | 230.6 |  | inactive |  | Active | Active | inactive |  |
|  | Cc1cccc(-n2c(=O)c3c(cc(C)n3C)n(CC(=O)Nc3ccc(C(F)(F)F)cc3)c2=O)c1 | 113.8 | 95.9 | 145.1 |  |  |  |  |  |  |  |
| 23.5 | O=C(CN1C(=O)NC(c2ccc(Cl)cc2)C2=C1COC2=O)Nc1ccc(F)c(F)c1 (centres undefined) | 84.1 | 69.6 | 171.6 |  | inactive |  | Active |  | inactive |  |
| 78.8 | Cc1oc(-c2ccc(Cl)cc2)nc1CN1CCCC(C(=O)N2CCN(C(=O)c3ccco3)CC2)C1 (centres undefined) | 116.9 | 101.8 | 172.8 |  | inactive |  | Active |  | inactive |  |
|  | Cc1cc(C)cc(Nc2nc(C)cc(=O)n2CC(=O)Nc2cccc(C#N)c2)c1 | 105.8 | 116.1 | 102.4 |  |  |  |  |  |  |  |
|  | COCCOC1CCN(C(=O)Nc2ccc(C(=O)OC)cc2)CC1 | 121.7 | 101.2 | 106.7 |  |  |  |  |  |  |  |
